What was measured:
[1] = target: T1, Broad substrate specificity ATP-binding cassette transporter ABCG2 (Homo sapiens, UniProt Q9UNQ0); assay: (§1) Reversal of ABCG2 (unknown origin)-mediated multidrug resistance in MDCK2 cells co-expressing BCRP (unknown origin) assessed as resistance factor by measuring [GI50(resistant cell line without or with compound)/ GI50(sensitive cell line)] at 1 uM incubated for 72 hrs by MTT assay (reference value: 27); format: cell-based
T1 sequence (Q9UNQ0 whole entry): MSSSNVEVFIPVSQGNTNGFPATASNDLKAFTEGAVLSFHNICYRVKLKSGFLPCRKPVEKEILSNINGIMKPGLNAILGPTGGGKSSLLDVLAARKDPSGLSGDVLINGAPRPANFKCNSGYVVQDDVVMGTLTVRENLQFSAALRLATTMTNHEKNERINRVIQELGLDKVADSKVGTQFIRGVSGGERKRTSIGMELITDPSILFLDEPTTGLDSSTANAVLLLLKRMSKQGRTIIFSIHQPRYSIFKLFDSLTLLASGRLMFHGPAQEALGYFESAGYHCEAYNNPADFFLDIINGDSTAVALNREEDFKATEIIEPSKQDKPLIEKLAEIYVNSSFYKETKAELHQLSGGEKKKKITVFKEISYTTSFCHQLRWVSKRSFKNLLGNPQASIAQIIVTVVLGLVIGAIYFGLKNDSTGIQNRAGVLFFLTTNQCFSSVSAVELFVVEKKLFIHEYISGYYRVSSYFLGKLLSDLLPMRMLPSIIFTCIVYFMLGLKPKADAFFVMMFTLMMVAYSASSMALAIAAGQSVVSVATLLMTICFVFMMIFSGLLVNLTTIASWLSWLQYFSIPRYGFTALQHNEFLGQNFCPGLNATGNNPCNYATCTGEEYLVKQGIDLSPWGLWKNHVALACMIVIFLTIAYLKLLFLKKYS

[2] = Growth inhibition of MDCK2 cells incubated for 72 hrs by MTT assay; format: cell-based, Canis lupus familiaris, MDCK-II; conditions: dog
Summary of the method: (§2)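 MTT-based cytotoxicity assay giving GI50 of the compound alone in each listed parental, selected or transfected cell line.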

[3] = target: T1, Broad substrate specificity ATP-binding cassette transporter ABCG2; assay: Inhibition of ABCG2 (unknown origin) expressed in MDCK2 cells co-expressing BCRP (unknown origin) assessed as effect on pheophorbide A accumulation pre-incubated for 20 mins followed by pheophorbide A addition and measured after 120 mins by flow cytometric analysis; format: cell-based
Summary of the method: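 Pheophorbide A accumulation assay in ABCG2-transfected MDCK II BCRP cells. Ko143 at 10 µM set 100% and no compound set 0%. Screening was at 10 µM; compounds reaching >20% (+SEM) got IC50 curves constrained to the Ko143 maximum at 10 µM. Values are reported as mean ± SEM.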

[4] = target: ABCC1 (MRP1) (Homo sapiens, UniProt P33527); assay: Inhibition of ABCC1 in human H69AR cells at 10 uM preincubated for 30 mins followed by calcein-AM addition measured at 60 secs time interval by fluorescence assay relative to control; format: cell-based; conditions: probe calcein-AM
ABCC1 (MRP1), sequence (P33527 whole entry): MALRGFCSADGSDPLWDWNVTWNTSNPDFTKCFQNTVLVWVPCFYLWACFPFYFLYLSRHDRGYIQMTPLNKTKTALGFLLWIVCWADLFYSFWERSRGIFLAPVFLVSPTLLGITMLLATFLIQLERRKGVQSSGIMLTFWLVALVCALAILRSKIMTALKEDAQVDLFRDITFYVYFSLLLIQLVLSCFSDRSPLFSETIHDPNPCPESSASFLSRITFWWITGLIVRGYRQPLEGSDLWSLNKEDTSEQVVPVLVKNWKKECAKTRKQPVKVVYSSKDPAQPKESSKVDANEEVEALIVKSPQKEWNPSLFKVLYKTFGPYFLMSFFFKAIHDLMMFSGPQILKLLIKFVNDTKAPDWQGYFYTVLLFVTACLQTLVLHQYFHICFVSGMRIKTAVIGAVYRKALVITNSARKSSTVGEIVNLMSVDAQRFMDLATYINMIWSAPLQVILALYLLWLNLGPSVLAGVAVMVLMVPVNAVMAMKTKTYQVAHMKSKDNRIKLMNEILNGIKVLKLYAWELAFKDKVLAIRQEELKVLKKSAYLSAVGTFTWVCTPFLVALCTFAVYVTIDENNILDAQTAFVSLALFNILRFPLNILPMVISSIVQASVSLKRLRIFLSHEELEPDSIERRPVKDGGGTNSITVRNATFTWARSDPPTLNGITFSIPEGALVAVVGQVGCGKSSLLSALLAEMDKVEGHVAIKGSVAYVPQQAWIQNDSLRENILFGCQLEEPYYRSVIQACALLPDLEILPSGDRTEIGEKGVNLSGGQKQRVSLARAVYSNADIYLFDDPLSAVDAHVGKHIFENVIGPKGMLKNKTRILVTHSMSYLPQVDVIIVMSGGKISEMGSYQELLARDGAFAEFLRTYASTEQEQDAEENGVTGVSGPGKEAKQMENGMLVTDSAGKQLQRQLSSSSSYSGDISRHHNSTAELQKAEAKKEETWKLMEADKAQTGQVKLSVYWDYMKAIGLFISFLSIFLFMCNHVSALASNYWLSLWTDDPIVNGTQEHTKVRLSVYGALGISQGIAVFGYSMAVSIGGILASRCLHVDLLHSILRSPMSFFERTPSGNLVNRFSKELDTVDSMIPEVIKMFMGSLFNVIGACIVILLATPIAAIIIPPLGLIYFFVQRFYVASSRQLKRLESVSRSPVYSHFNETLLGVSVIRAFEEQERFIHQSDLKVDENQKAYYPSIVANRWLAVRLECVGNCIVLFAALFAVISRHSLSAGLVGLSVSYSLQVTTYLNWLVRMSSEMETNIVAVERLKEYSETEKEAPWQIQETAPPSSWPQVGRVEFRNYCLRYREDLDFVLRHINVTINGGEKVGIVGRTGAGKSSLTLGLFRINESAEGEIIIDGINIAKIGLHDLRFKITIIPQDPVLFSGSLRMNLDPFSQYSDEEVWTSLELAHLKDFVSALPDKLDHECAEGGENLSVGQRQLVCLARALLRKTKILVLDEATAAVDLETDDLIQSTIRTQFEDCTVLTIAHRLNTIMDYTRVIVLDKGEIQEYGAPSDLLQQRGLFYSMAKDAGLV
Summary of the method: (§3)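 Calcein AM accumulation assay in H69AR small-cell lung cancer cells, which express only ABCC1. Inhibited efflux lets calcein AM build up intracellularly, where esterases cleave it to fluorescent calcein. The screen used 10 µM, scaled to a standard ABCC1 inhibitor at 10 µM as 100%. Hits reaching ≥20% inhibition (+SEM) went on to IC50 curves, constrained to that 100% maximum. Values are means of ≥3 independent experiments in duplicate ± SEM.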

[5] = target: T2, Multidrug resistance-associated protein 1 (Homo sapiens, UniProt P33527); assay: Competitive inhibition of ABCC1-mediated calcein-AM transport in human H69AR cells at 0.316 to 1.78 uM by Lineweaver-Burk plot analysis; format: cell-based
T2 sequence (P33527 whole entry): as above
Summary of the method: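 Kinetic study of calcein AM transport by Lineweaver-Burk analysis. ABCC1 was studied in H69AR cells with calcein AM at 0.25, 0.3, 0.45, 0.6 and 0.8 µM and inhibitor at 0.316, 0.562, 1.00 and 1.78 µM plus a zero control. ABCB1 was studied in A2780/ADR cells with calcein AM at 0.2–0.8 µM and inhibitor at 0.056, 0.100, 0.178 and 0.316 µM plus a zero control.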

[6] = target: T2, Multidrug resistance-associated protein 1; assay: as §1, with “ABCC1” for “ABCG2”, “MRP1” for “BCRP”, “7)” for “27)”; format: cell-based
[7] = target: T3, ATP-dependent translocase ABCB1 (Homo sapiens, UniProt P08183); assay: Reversal of ABCB1-mediated multidrug resistance in human A2780/ADR cells assessed as resistance factor by measuring [GI50(resistant cell line without or with compound)/ GI50(sensitive cell line)] at 0.5 uM incubated for 72 hrs by MTT assay (reference value: 49); format: cell-based
T3 sequence (P08183 whole entry): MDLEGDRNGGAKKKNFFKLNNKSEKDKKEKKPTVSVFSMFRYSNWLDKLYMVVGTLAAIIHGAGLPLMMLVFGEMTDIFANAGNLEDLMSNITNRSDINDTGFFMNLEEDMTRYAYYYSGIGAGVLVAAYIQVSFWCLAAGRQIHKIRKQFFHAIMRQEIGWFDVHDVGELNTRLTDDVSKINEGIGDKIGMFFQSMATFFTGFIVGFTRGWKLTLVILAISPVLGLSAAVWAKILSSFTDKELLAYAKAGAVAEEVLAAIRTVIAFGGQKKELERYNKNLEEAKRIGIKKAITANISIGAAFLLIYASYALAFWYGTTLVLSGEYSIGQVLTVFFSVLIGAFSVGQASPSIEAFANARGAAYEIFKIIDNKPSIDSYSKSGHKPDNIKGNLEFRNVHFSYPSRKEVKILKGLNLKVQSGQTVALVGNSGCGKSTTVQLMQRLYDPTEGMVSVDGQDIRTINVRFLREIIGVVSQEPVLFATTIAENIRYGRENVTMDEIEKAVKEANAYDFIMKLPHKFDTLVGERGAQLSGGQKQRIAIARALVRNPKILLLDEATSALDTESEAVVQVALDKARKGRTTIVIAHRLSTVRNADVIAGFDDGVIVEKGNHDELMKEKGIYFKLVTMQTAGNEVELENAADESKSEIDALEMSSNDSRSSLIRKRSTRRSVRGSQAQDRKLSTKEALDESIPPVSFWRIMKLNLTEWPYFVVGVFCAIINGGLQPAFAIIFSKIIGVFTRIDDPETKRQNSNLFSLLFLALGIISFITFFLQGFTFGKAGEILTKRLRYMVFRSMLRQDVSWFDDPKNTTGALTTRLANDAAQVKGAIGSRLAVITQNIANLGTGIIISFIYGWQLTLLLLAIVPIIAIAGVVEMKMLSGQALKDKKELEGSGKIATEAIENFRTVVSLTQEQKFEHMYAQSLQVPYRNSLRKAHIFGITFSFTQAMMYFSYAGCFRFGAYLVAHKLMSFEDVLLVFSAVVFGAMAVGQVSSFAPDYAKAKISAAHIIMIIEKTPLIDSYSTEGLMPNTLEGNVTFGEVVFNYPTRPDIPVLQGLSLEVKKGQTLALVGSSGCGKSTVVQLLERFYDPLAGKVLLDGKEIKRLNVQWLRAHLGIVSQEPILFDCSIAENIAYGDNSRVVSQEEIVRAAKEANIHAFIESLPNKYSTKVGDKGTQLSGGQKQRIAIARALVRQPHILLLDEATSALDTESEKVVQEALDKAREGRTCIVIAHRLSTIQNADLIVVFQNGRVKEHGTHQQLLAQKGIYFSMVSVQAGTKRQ
Summary of the method: (§4)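 MDR reversal assay with daunorubicin at 10 nM–10 µM, alone or with test compound at 0.5, 1, 5 or 10 µM. Resistant cells were ABCB1-overexpressing A2780/ADR or MDCK II MDR1, with sensitive A2780 or MDCK II cells as comparators. Resistance factor = resistant GI50 / sensitive GI50. EC50 was derived from resistance factors versus modulator concentration. Values are from ≥3 experiments in duplicate ± SEM.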

[8] = target: T1, Broad substrate specificity ATP-binding cassette transporter ABCG2; assay: as §1, with “0.5” for “1”; format: cell-based
[9] = Growth inhibition of human MCF7 cells incubated for 72 hrs by MTT assay; format: cell-based; summary of the method: as §2
[10] = target: T3, ATP-dependent translocase ABCB1; assay: Reversal of ABCB1-mediated multidrug resistance in human A2780/ADR cells assessed as resistance factor by measuring [GI50(resistant cell line without or with compound)/ GI50(sensitive cell line)] at 10 uM incubated for 72 hrs by MTT assay (reference value: 49); format: cell-based; summary of the method: as §4
[11] = target: T2, Multidrug resistance-associated protein 1; assay: Inhibition of ABCC1 in human H69AR cells preincubated for 30 mins followed by calcein-AM addition measured at 60 secs time interval by fluorescence assay; format: cell-based; summary of the method: as §3
[12] = Growth inhibition of MDCK2 cells co-expressing BCRP (unknown origin) after 72 hrs by MTT assay; format: ADME, cell-based, Canis lupus familiaris, MDCK-II; conditions: dog; summary of the method: as §2
[13] = system: ABCB1 (P-gp); assay: Therapeutic index, ratio of GI50 for human A2780/ADR cells to IC50 for ABCB1 in human A2780/ADR cells; format: toxicity, cell-based; conditions: read-out: TI
Summary of the method: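 Therapeutic ratio = GI50 from the MTT cytotoxicity assay / IC50 from the inhibition assay in the same cell line. The cell lines were H69AR (calcein AM, ABCC1), A2780/ADR (calcein AM, ABCB1) and MDCK II BCRP (pheophorbide A, ABCG2).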

[14] = Growth inhibition of human MCF7/MX cells incubated for 72 hrs by MTT assay; summary of the method: as §2
[15] = target: T1, Broad substrate specificity ATP-binding cassette transporter ABCG2; assay: Reversal of ABCG2-mediated multidrug resistance in human MCF-7/MX cells assessed as resistance factor by measuring [GI50(resistant cell line without or with compound)/ GI50(sensitive cell line)] at 5 uM incubated for 72 hrs by MTT assay (reference value: 789); format: cell-based
[16] = Growth inhibition of MDCK2 cells co-expressing MDR1 (unknown origin) incubated for 72 hrs by MTT assay; format: ADME, cell-based, Canis lupus familiaris, MDCK-II; conditions: dog; summary of the method: as §2
[17] = target: T3, ATP-dependent translocase ABCB1; assay: as §1, with “ABCB1” for “ABCG2”, “MDR1” for “BCRP”, “0.5” for “1”, “17)” for “27)”; format: cell-based; summary of the method: as §4
[18] = Growth inhibition of human A2780/ADR cells incubated for 72 hrs by MTT assay; format: cell-based; summary of the method: as §2

CC1CCc2c(sc3nc(-c4cccnc4)nc(N4CCN(C(C(N)=O)c5ccccc5)CC4)c23)C1 (stereo not drawn)
RatioGI50 [1]: 17
GI50 at 72 h [2]: 27 µM
IC50 [3]: 2.38 µM
inhibition at 1 min, 10 µM [4]: ≥ 20%
inhibition (INH) [5]: Active
RatioGI50 [6]: 3.4
RatioGI50 [7]: 32
RatioGI50 [8]: 21
GI50 at 72 h [9]: 57.8 µM
RatioGI50 [10]: 4.1
IC50 [11]: 5.04 µM
GI50 at 72 h [12]: 16.4 µM
selectivity ratio [13]: 14.9
GI50 at 72 h [14]: 47 µM
RatioGI50 [15]: 179
GI50 at 72 h [16]: 25 µM
RatioGI50 [17]: 7.1
GI50 at 72 h [18]: 25.8 µM
